Measured values of several laboratories.
Read-out: cell growth or viability

`O=C(C=Cc1ccccc1)Nc1ccc(Oc2nnc(-c3ccc(Cl)cc3)c3ccccc23)cc1` gave a viability of 2.63% (HepG2; MTT; 10 µM; 24 h).
For `CC(=NNC(=O)COc1ccc2c(C)c(Cc3ccccc3)c(=O)oc2c1C)c1ccc(Br)cc1`, the viability was 58% (HepG2; MTT; 0.4 µg/mL).
The viability of `CC(=NNC(=O)c1cccnc1)c1ccc(Nc2nnc(-c3ccc(Cl)cc3)c3ccccc23)cc1` is reported as 3.2% (HepG2; MTT; 5 µM; 24 h).
`CC(C)(C)c1cnc(CSc2cnc(NC(=O)C3CCN(C(=O)COCCOCCSc4cccc5c4C(=O)N(C4CCC(=O)NC4=O)C5=O)CC3)s2)o1` (stereo not drawn) has a viability of 94.2% (HH; CCK-8; 0.2 µM).
`CC(=NNC(=S)Nc1ccccc1)c1ccc(Nc2nnc(-c3ccc(Cl)cc3)c3ccccc23)cc1` gave a viability of 4.26% (HepG2; MTT; 10 µM; 24 h).
`CC(=O)c1nn(-c2ccc(C)cc2)/c(=N/N=C(\C)c2ccc(NC(=O)c3ccccc3)cc2)s1` gave a viability of 6.81% (HepG2; MTT; 2.5 µM).
`CC(C)(C)c1cnc(CSc2cnc(NC(=O)C3CCN(C(=O)CCCSc4cccc5c4C(=O)N(C4CCC(=O)NC4=O)C5=O)CC3)s2)o1` (stereo not drawn) has a viability of 99.7% (HH; CCK-8; 10 nM).
`CCOC(=O)c1nn(-c2cccc(Cl)c2)/c(=N/N=C(\C)c2ccc(NC(=O)c3ccccc3)cc2)s1` has a viability of 81.9% (HepG2; MTT; 78 nM).
`CC(C)(C)c1cnc(CSc2cnc(NC(=O)C3CCN(CCCCCSc4cccc5c4CN(C4CCC(=O)NC4=O)C5=O)CC3)s2)o1` (stereo not drawn) has a viability of 97.6% (HH; CCK-8; 50 nM).
`CC(=O)c1nn(-c2ccccc2Cl)/c(=N/N=C(\C)c2ccc(NC(=O)c3ccccc3)cc2)s1` has a viability of 6.13% (HepG2; MTT; 10 µM).
`CC(C)(C)c1cnc(CSc2cnc(NC(=O)C3CCN(CCCCCCCCSc4cccc5c4C(=O)N(C4CCC(=O)NC4=O)C5=O)CC3)s2)o1` (stereo not drawn) gave a viability of 92.6% (HH; CCK-8; 50 nM).
`CC(=O)Nc1ccc(/C(C)=N/N=c2\sc(C(C)=O)nn2-c2ccc(C)cc2)cc1` gave a viability of 86% (HepG2; MTT; 5 µM).
With `CC(=NNC(=O)c1ccccc1)c1ccc(Nc2nnc(-c3ccc(Cl)cc3)c3ccccc23)cc1` the viability was 99.6% (HepG2; MTT; 0.312 µM; 24 h).
`CCOC(=O)c1nn(-c2cccc(Cl)c2)/c(=N/N=C(\C)c2ccc(NC(=O)c3ccc(Cl)cc3)cc2)s1` has a viability of 2.86% (HepG2; MTT; 2.5 µM).
For `O=C(Nc1ccc(Oc2nnc(-c3ccc(Cl)cc3)c3ccccc23)cc1)c1cccc([N+](=O)[O-])c1`, the viability was 6.17% (HepG2; MTT; 10 µM; 24 h).
